Screen size: about 330,000 compounds; about 2,000 (0.61%) were called active.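 How the source made its calls: active means inhibition above that plate's mean sample inhibition plus 3 SD (cut at about 26% in these data); inactive means the rest.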 The full list was thinned out, with actives kept by preference.
test: nonselective Gq signaling inhibition in CHO cells – cell-based, fluorescence, Fluo-8 calcium dye, counter-screen for OX1R antagonist project, primary screen (AID 463079); conditions: parental CHO-K1, ATP-induced calcium, Fluo-8 fluorescence; at 5.6 µM; stronger effect = higher value;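 further: 0% = ATP-challenged DMSO wells and 100% = DMSO wells without ATP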
How it was run: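 Material – parental CHO cells · Reagent – ATP stimulus · Compound – single nominal dose of 5.6 µM per compound · Detection – Fluo-8 fluorescence · Read-out basis – percent inhibition of calcium signal · Controls – ATP-challenged DMSO wells low, unchallenged DMSO wells high · Repeats – no replicates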

Compound	inhibition
COCCCN1C(=O)C(=O)/C(=C(/O)c2ccc(S(=O)(=O)N3CCOCC3)cc2)C1c1ccc(F)cc1 (stereo unspecified)	14.2% (inactive)
O=C(/C=C/c1cccc([N+](=O)[O-])c1)NCCSCc1ccco1	-15.3% (inactive)
CCC(=O)N1CCN(c2ccccc2NC(=O)COc2cccc(C)c2C)CC1	-26.9% (inactive)
COc1ccc(-c2csc(NC(=O)COC(=O)Cc3ccc(Cl)cc3Cl)n2)cc1	-7.84% (inactive)
COc1cccc(OC)c1C(=O)N1CCN(Cc2cccnc2)CC1	2.69% (inactive)
O=C(Nc1ccc(NC(=O)c2ccco2)c(Cl)c1)c1cccc([N+](=O)[O-])c1	-6.79% (inactive)
CC[C@]12c3[nH]c4ccc(OC)cc4c3CCN1C(=O)C(CC(=O)NCCN1CCOCC1)C[C@@H]2C(=O)N1CCN(C(=O)C2CC2)CC1 (stereo partly specified)	-9.94% (inactive)
O=C1CC(N2CCN(C(c3ccccc3)c3ccccc3)CC2)C(=O)N1 (stereo unspecified)	-12.9% (inactive)
O=C(NCC1CCCO1)/C(=C/c1ccc(Cl)cc1)NC(=O)c1ccccc1 (stereo unspecified)	-2.9% (inactive)
C/C(=N\NC(=O)CNC(=O)C(c1ccccc1)c1ccccc1)c1ccc(C)cc1	30.7% (active)
CC(C)Cc1cc(C(=O)Nc2cc(Br)ccc2O)no1	43% (active)
COc1ccc(C(=O)Nc2cc(C)ccc2NC(=O)COc2ccccc2)cc1	-7.7% (inactive)
Cc1nnc(C)c2c(C)n(N)c(C)c12	4.12% (inactive)
CSc1nsc(NC(=O)Nc2ccccc2)n1	18.8% (inactive)
Cc1ccc(S(=O)(=O)N(CC(=O)N2CCc3ccccc3C2)c2cccc(Cl)c2)cc1	-23.4% (inactive)
COCCOC(=O)c1[nH]c2c(c1C)C(=O)CC(c1ccc(OC)cc1)C2 (stereo unspecified)	-15.7% (inactive)
Cc1ccc(S(=O)(=O)N2[C@@H](c3cccc(Cl)c3)C(C(=O)O)=CC[C@H]2c2ccc(Cl)c(Cl)c2)cc1	36.9% (active)
CC1=C(C)CC2C(=O)N(c3cccc4ccccc34)C(=O)C2C1 (stereo unspecified)	-11.3% (inactive)
CN(C(=O)CN(CCO)CC(=O)N(C)C(C)(C)Cc1ccccc1)C(C)(C)Cc1ccccc1	52.8% (active)
COc1ccc(C(=O)OCC(=O)c2cc(C)n(CC3CCCO3)c2C)cc1[N+](=O)[O-] (stereo unspecified)	-4.71% (inactive)
Cc1cc(C)c(C)c(S(=O)(=O)Nc2cccnc2)c1C	-11.2% (inactive)
CC[C@]1(C(=O)OC)[C@H]2C(=O)N(Cc3ccccc3)C(=O)[C@H]2[C@H]2CN=C(SCc3ccc(C#N)cc3)N21	-26.6% (inactive)
CCc1ccc(CN(C)C(=O)CCc2nnc(-c3ccc(-c4ccccc4)cc3)o2)nc1	2.52% (inactive)

Compound	inhibition
COc1cccc(CC(=O)OCC(=O)NCc2ccc3c(c2)OCO3)c1	-4.2% (inactive)
CCOC(=O)CC1C(=O)NCCN1c1nc2c(C)cccn2c(=O)c1/C=C1\SC(=S)N(C(C)CC)C1=O (stereo unspecified)	54.2% (active)
CSc1ccc(S(=O)(=O)NCC(=O)OCC(=O)NC2(C#N)CCCCC2)cc1[N+](=O)[O-]	-8.63% (inactive)
CCC(=O)Nc1ccc(C(=O)CSc2nnc(CNc3ccc(Cl)cc3)o2)cc1OC	39.8% (active)
COc1ccccc1C(=O)C(O)c1ccccc1OC (stereo unspecified)	-2.08% (inactive)
Cc1ccc(Cl)c(NC(=O)CN(C)CC(=O)Nc2ccc(F)c(F)c2F)c1Cl	-2.12% (inactive)
CC1(C)C=Cc2c(ccc3c2OC[C@@H](c2ccc(O)cc2O)C3)O1	94.3% (active)
COCCN(C(=O)CCC(=O)Nc1nccs1)C(C(=O)NCCC(C)C)c1ccc(F)cc1 (stereo unspecified)	-13% (inactive)
NS(=O)(=O)c1ccc(CCNC(=O)c2ccc(Cl)cc2[N+](=O)[O-])cc1	-1.67% (inactive)
CC(C)Cc1nnc(NC(=O)CCNC(=O)c2ccccc2Cl)s1	-7.69% (inactive)
CCn1ccnc1CN(C)C(=O)c1cc(COc2ccc(-n3cncn3)cc2)on1	-9.68% (inactive)
CCOC(=O)C1CCCN(C(=O)CSc2nnc3nc(C)cc(C)n23)C1 (stereo unspecified)	-13.2% (inactive)
Oc1cc(O)c2c(c1)OC(c1ccc(O)c(O)c1)C(O)C2 (stereo unspecified)	-0.43% (inactive)
CC(=O)N1c2ccc(S(=O)(=O)N3CCCC(C(=O)Nc4cccc(Cl)c4)C3)cc2CC1C (stereo unspecified)	-6.72% (inactive)
O=C(Cn1ccc2cc(S(=O)(=O)N3CCCC3)ccc21)NCc1ccccc1	-3.13% (inactive)
COc1ccc(CC(NC(C)=O)C(=O)NC2CCN(C(=O)Nc3ccc(C#N)cc3)CC2)cc1OC (stereo unspecified)	-6.58% (inactive)
COC(=O)c1ccccc1Sc1c(/C=N/OCc2ccc(Cl)cc2)c(C(F)(F)F)nn1C	-7.11% (inactive)
COc1ccc(CNc2nccs2)cc1	-0.35% (inactive)
CCNC(=S)N1CCN(CCN=CC2=C(O)CC(C)(C)CC2=O)CC1	-4.83% (inactive)
CN(C)S(=O)(=O)N1CCC(Oc2cccc(C(=O)NCCCC3CCCC3)c2)CC1	23.8% (inactive)
O=C(NC(Cc1ccccc1)C(=O)N1CCCC(C(F)(F)F)C1)c1ccccc1 (stereo unspecified)	-16.7% (inactive)
Cc1nn(C)cc1N1C(=O)c2cccc3c(N)ccc(c23)C1=O	36.8% (active)
CN(C)C(=O)CCc1ccc2c3c([nH]c2c1)[C@]1(CCc2ccccc2)[C@@H](C(=O)N2CCCCC2)C[C@H](CC(=O)NCCC2=CCCCC2)C(=O)N1CC3	-31.7% (inactive)

Compound	inhibition
CSC1=NC2(C)CCCCC2C12C=CC(=O)C=C2 (stereo unspecified)	-8.36% (inactive)
Oc1ccccc1CN1CCN(C(c2ccccc2)c2ccccc2)CC1	-33.9% (inactive)
CCn1nccc1C(=O)Nc1ccc(Cl)c(Cl)c1	-8.3% (inactive)
CCCc1nnc(SCC(=O)Nc2ccc(C(=O)OCC)cc2)o1	-6.7% (inactive)
CCC(C(=O)Nc1ccc(C(C)C)cc1)c1ccccc1 (stereo unspecified)	54% (active)
Cc1ccc(S(=O)(=O)N(Cc2cc3ccccc3[nH]c2=O)CC2CCCO2)cc1 (stereo unspecified)	-27.8% (inactive)
CC1(C)CC(N2CCN(C(c3ccccc3)c3ccccc3)CC2)=CC(=[N+]2CCCCC2)C1	29.5% (active)
COc1cc(OC)cc(C(=O)Nc2ccc(S(=O)(=O)Nc3cc(C)on3)cc2)c1	-3.8% (inactive)
CCOc1cc(N2CCOCC2)c(OCC)cc1NC(=O)C1=NN(c2cccc(C)c2)C(=O)CC1	-30.7% (inactive)
O=C(Nc1cccc([N+](=O)[O-])c1)c1ccc2c(c1)OCO2	-1.24% (inactive)
COc1ccc(-c2csc(NC(=O)COC(=O)c3ccc(Br)o3)n2)cc1	-1.84% (inactive)
O=C(CNC(=O)C(c1ccccc1)c1ccccc1)N/N=C\c1ccc2c(c1)OCO2	2.64% (inactive)
Cc1cc(OCCCN2CCN(Cc3ccccc3)CC2)ccc1[N+](=O)[O-]	18.6% (inactive)
COCCCNc1nc2c(-c3cccc(C)c3)nnn2c2ccc(Cl)cc12	-27.9% (inactive)
CCCc1ccc(-c2c(C)sc(NC(=O)c3ccnn3C)c2C#N)cc1	37% (active)
O=C(NCCc1ccc(C(F)(F)F)cc1)c1ccc2c(c1)OCO2	40.1% (active)
NNC(=O)C1CC(O)CN1S(=O)(=O)c1ccc(Cl)cc1 (stereo unspecified)	-12.3% (inactive)
Cc1ccccc1NC(=S)NC(=O)Cc1ccc(Cl)cc1	2.02% (inactive)
C=CCOc1cccc(C2C(C(=O)c3ccc(C)o3)=C(O)C(=O)N2CCCn2ccnc2)c1 (stereo unspecified)	4.82% (inactive)
CCOC(=O)CN(C(=O)COc1nc(-c2ccccc2)cc(C)c1C#N)c1ccc(F)cc1	-20.7% (inactive)
Cn1nc(C(F)(F)F)c(C(=O)Nc2cccc(C(F)(F)F)c2)c1SCc1ccc(Cl)cc1	56.3% (active)
Cc1cc(C)cc(Oc2nc3c(C)cccn3c(=O)c2/C=C(\C#N)C(=O)NC2CCS(=O)(=O)C2)c1 (stereo unspecified)	-10.7% (inactive)
Cc1cc(OCC(=O)NC2CCN(C)CC2)ccc1[N+](=O)[O-]	-4.54% (inactive)

Compound	inhibition
CS(=O)(=O)N(CC(=O)Nc1ccc(Cl)c(Cl)c1)C1CCCCC1	-5.86% (inactive)
O=Cc1c(Cl)cccc1Cl	-9.8% (inactive)
CCOC(=O)N1CCN(C(=O)C2CCN(S(=O)(=O)c3cc(Cl)ccc3OCC)CC2)CC1	-9.79% (inactive)
CC(=O)c1c(C)n(-c2ccc(C)cc2)c2ccc(O)cc12	81.6% (active)
COc1ccc(CC(=O)Nc2nc(-c3ccc(F)c(F)c3)cs2)cc1OC	55.3% (active)
CN(C)C(=O)CCc1ccc2c3c([nH]c2c1)[C@]1(C)[C@@H](C(=O)N2CCOCC2)C[C@H](CC(=O)NCCc2ccccn2)C(=O)N1CC3	1.44% (inactive)
CN1C(=O)c2cccc3c(N)ccc(c23)C1=O	49.2% (active)
OC(CNCCc1ccc(Cl)cc1Cl)COc1ccccc1 (stereo unspecified)	-7.3% (inactive)
Cc1ccc(-n2[nH]c(C)c(/C=N/NC(=O)c3cccc([N+](=O)[O-])c3)c2=O)cc1C	-2.1% (inactive)
Cc1ccc(S(=O)(=O)Nc2ccc3ncccc3c2)cc1	37.3% (active)
CCCc1ccc(-c2csc(NC(=O)Cc3cccs3)n2)cc1	-13.1% (inactive)
Cc1nc(-c2ccc(Cl)cc2)sc1C(=O)CBr	16.1% (inactive)
O=C1OCCN1C(=O)[C@H]1[C@H](c2ccccc2)C(c2ccc(F)cc2)=NN1c1ccccc1	-16.7% (inactive)
COc1ccc(CCNC(=O)CN(C)S(=O)(=O)c2ccc3nc(C)sc3c2)cc1OC	-5.92% (inactive)
Cc1ccc(O)c(NC(=S)NC(=O)COc2ccc(Br)cc2)c1	58.4% (active)
COc1ccc(S(=O)(=O)Nc2cccnc2)c(Cl)c1Cl	-1.47% (inactive)
COC(=O)c1ccc(C(=O)NC2CC(C)(C)Cc3c2cnn3-c2ccc(F)cc2)nc1 (stereo unspecified)	-9.97% (inactive)
CCS(=O)(=O)c1ccc(O)c(NC(=O)COc2ccc(Cl)cc2)c1	-4.26% (inactive)
Cc1ccc([C@@H]2CC=C(C(=O)O)[C@H](c3cccc(Cl)c3)N2S(=O)(=O)c2ccc(C)cc2)cc1	-14.4% (inactive)
COc1ccc(-c2noc(C(C)NS(=O)(=O)c3ccc(NC(C)=O)cc3)n2)cc1 (stereo unspecified)	-2.83% (inactive)
O=C(NCCC(=O)N1O[C@@H]2C=C[C@H]1C2)OCC1c2ccccc2-c2ccccc21	-10.5% (inactive)
O=C(NNC(=O)c1cnccc1C(F)(F)F)c1ccc(Cl)cc1	-3% (inactive)

Source: PubChem BioAssay AID463079 (The Scripps Research Institute Molecular Screening Center, 2010)
